Measured values from paper PMC12800337 (Nature Communications, 2025).
Where a SMILES comes first, the peptide text is derived from it. The star is where a group is joined. 5FAM = O=C1OC2(c3ccc(O)cc3Oc3cc(O)ccc32)c2ccc(C(=O)*)cc21; βAla = NCCC(=O)O; X1 = OB(O)C*

Assays:
[1] = Stability of BA-modified proteins as lyophilized powder; type: physicochemical; conditions: purified protein, confirmed by deconvoluted mass
[2] = system: S. aureus (MTCC 7443); assay: S. aureus staining, flow cytometry median fluorescence; type: cell-based, Staphylococcus aureus; conditions: 2 µM, PBS pH 7.4, 30 min, washed, flow cytometry median value
[3] = system: S. aureus; assay: Confocal imaging of stained S. aureus; type: cell-based, Staphylococcus aureus; conditions: confocal optical sectioning of stained S. aureus cells
How it was run: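 S. aureus (MTCC 7443) incubated with fluorescein-labelled test peptide for 30 min at 37 °C, washed three times in PBS. 5 µL of cells pressed under a coverslip on a glass slide to a single cell layer. Imaged by laser-scanning confocal microscopy with optical sectioning: 40× oil objective, argon laser at 10% power, gain 900–1100 HV, offset −0.5%. Representative of 2 independent experiments.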

[4] = system: E. coli (MTCC 1687); assay: E. coli staining; type: cell-based; conditions: P2 5 μM, confocal microscope
How it was run: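 E. coli and S. aureus each diluted 1:100 from secondary culture and grown to OD₆₀₀ 0.4, then mixed and pelleted at 5000 × g. Pellet incubated with fluorescein-labelled test peptide in PBS (pH 7.4) at 37 °C for 30 min. Washed twice in PBS, resuspended in 100 µL PBS, imaged by confocal microscopy (40× oil, argon laser). Representative of 2 independent experiments.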

[5] = system: HEK 293; assay: Mammalian cell staining, confocal microscope; type: cell-based, human; conditions: P2 5 µM, compared to the brightness detected on S. aureus
How it was run: (§1)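 Cells at 70% confluence detached with trypsin-EDTA and seeded at 1 × 10⁵ cells/well in glass-bottom dishes, then grown for 24 h. Medium replaced with PBS containing fluorescein-labelled test peptide; incubated 30 min at 37 °C. Washed three times with PBS, given fresh medium, imaged by confocal microscopy (40× oil, argon laser at 10%). Representative of 2 independent experiments.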

[6] = system: A549; assay: Mammalian cell staining, confocal microscope; type: cell-based; conditions: P2 5 µM, compared to the brightness detected on S. aureus
How it was run: as §1

[7] = Serum stability assay of peptides; type: in vitro ADME; conditions: human serum, fluorophore unlabeled peptides, HPLC
How it was run: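 Test peptide incubated in human serum; the remaining intact peptide was monitored by HPLC to derive half-life. Mean ± SEM from 3 independent replicates.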

[8] = system: S. aureus; assay: Mannitol inhibition assay of Fl-P2 binding; type: cell-based, Staphylococcus aureus; conditions: 50 mM mannitol, P2 2 µM, flow cytometry

BSA-BA: BSA with methylene-BA at a single free thiol site
stability as a lyophilized powder (in words) [1]: stable for over a week

lysozyme-BA: lysozyme with methylene-BA conjugates at Cys6 and Cys115 (major product)
stability as a lyophilized powder (in words) [1]: stable for over a week

CSCC[C@H](NC(=O)[C@H](CCCNC(=N)N)NC(=O)[C@H](CCCNC(=N)N)NC(=O)[C@H](CCCCN)NC(=O)[C@H](C)NC(=O)[C@H](CCCNC(=N)N)NC(=O)CNC(=O)[C@@H](NC(=O)CCNC(=O)c1ccc2c(c1)C(=O)OC21c2ccc(O)cc2Oc2cc(O)ccc21)[C@@H](C)O)C(=O)N[C@@H](CSCB(O)O)C(=O)N[C@@H](Cc1ccc(O)cc1)C(=O)N[C@@H](CSCB(O)O)C(=O)N[C@@H](CCCNC(=N)N)C(=O)N[C@@H](CCCNC(=N)N)C(N)=O [P2] ({5FAM-βAla}-TGRAKRRMC(X1)YC(X1)RR-NH2)
S. aureus staining efficiency relative to P0 and P3 [2]: ~ 40 fold | uptake in bacterial cytosol (optical sectioning) [3]: uptake of P2 in bacterial cytosol | staining of E. coli [4]: no significant staining | staining of HEK 293 cells [5]: minimal staining | staining of A549 cells [6]: minimal staining | serum half-life relative to parent UBI peptide (P0) [7]: around 14 times | staining ability of P2 after mannitol complexation (reduced to) [8]: ~ 60%

TGRAKRRMCYNRR-NH2 [P1]
S. aureus staining efficiency relative to P0 and P3 [2]: ~ 8 fold
